The source made the active and inactive calls. No cut-off for these calls is given here. Bounds are passed on as bounds.

Experimental findings from ChEMBL document CHEMBL3286314, “Tetraoxane-pyrimidine nitrile hybrids as dual stage antimalarials” (J Med Chem, 2014) are described below.

Data set [1] deals with Plasmodium berghei. Nature of the data set: Antiplasmodial activity against liver stage Plasmodium berghei infected in human HuH7 cells assessed as decrease in parasite load at 10 uM treated for 1 hr prior to infection measured after 48 hrs by luciferase luminescence assay. As to conditions: Huh-7.
The nature of data set [2]: Selectivity index, ratio of CC50 for mouse NIH/3T3 cells to IC50 for chloroquine-resistant Plasmodium falciparum W2. It counts as functional. Put shortly:
(§1)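 SI taken as in vitro cytotoxicity IC50 on HEK293T or NIH3T3 cells divided by the P. falciparum W2 growth-inhibition IC50.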

Data set [3] can be described thus: Cytotoxicity against mouse NIH/3T3 cells. In kind it is cell-based, NIH3T3.
The nature of data set [4]: Cytotoxicity against HEK293T cells. In kind it is cell-based, HEK-293T. As to conditions: human.
In data set [5] the test system is Plasmodium falciparum. The data set can be described thus: Antiplasmodial activity against chloroquine-sensitive Plasmodium falciparum 3D7 after 48 hrs by FACS analysis. It counts as functional, organism-based. Conditions: 3D7, 48 h.
A short description of data set [6]: Selectivity index, ratio of CC50 for HEK293T cells to IC50 for chloroquine-resistant Plasmodium falciparum W2. It counts as functional, HEK-293T. The procedure, abridged: as §1
The nature of data set [7]: Inhibition of Plasmodium falciparum recombinant falcipain-2 after 30 mins by spectrofluorometric analysis. The procedure, abridged:
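Recombinant falcipain-2 (~1 nM) preincubated 30 min at room temperature with inhibitor (from 100× DMSO stocks) in 100 mM sodium acetate pH 5.5, 10 mM dithiothreitol. Then Z-Leu-Arg-AMC substrate added (final 25 μM). Fluorescence monitored continuously for 30 min at room temperature; IC50 from activity plots.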

Data set [8] deals with Plasmodium berghei. The data set can be described thus: Antiplasmodial activity against Plasmodium berghei ANKA infected in C57Bl/6J mouse assessed as survival at 30 mg/kg/day, ip qd for 5 days measured on day 18 post-infection. In kind it is functional, organism-based. The procedure, abridged:
(§2)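 C57Bl/6J mice infected intraperitoneally with 2 × 10^6 GFP-expressing P. berghei ANKA-infected erythrocytes. Treatment started at parasitemia ca. 3.9% (day 4 postinfection): 30 mg/kg bw once daily ip for 5 days. Controls received equivalent drug vehicle. Parasitemia was followed daily by microscopy and flow cytometry; disease symptoms and survival were also recorded daily.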

In data set [9] the test system is Plasmodium falciparum. Nature of the data set: Antiplasmodial activity against chloroquine-resistant Plasmodium falciparum W2 after 48 hrs by FACS analysis. It counts as functional, organism-based. As to conditions: W2, 48 h. The procedure, abridged:
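Synchronized ring-stage parasites cultured 48 h with multiple compound concentrations (from 1000× DMSO stocks) in RPMI 1640 with 10% human serum. Fixed in 1% formaldehyde/PBS pH 7.4 for 48 h at room temperature, stained with YOYO-1 (1 nM) in 0.1% Triton X-100/PBS. Parasitemia read by flow cytometry; IC50 from curve fits of percentage of control parasitemia.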

In data set [10] the test system is Plasmodium falciparum. Nature of the data set: Antiplasmodial activity against atovaquone-resistant Plasmodium falciparum FCR3 after 48 hrs by FACS analysis. In kind it is functional, organism-based. Conditions: FCR3, 48 h.
Data set [11] concerns Plasmodium berghei. The data set can be described thus: Antiplasmodial activity against Plasmodium berghei ANKA infected in C57Bl/6J mouse assessed as parasitemia level at 30 mg/kg/day, ip qd for 5 days measured on day 8 post-infection by microscopic/flow cytometric analysis. In kind it is functional, organism-based. The procedure, abridged:
as §2
(A flow cytometer gives signals particle by particle.)

Data set [12] is described as follows: Half life of the compound in 18 equiv of FeSO4 in aqueous acetonitrile assessed as N'-(5-bromo-2-cyanopyrimidin-4-yl)-N'-isobutyl-4-oxocyclohexanecarbohydrazide level by LC-MS analysis. In kind it is physicochemical. Conditions: buffer. The procedure, abridged: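 Aqueous solution of compound treated with high concentration of iron(II) sulfate; mixture analysed by LCMS. Decomposition to the ketone product fitted to first-order decay kinetics to give the half-life.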

Data set [13] concerns Plasmodium berghei. Nature of the data set: Antiplasmodial activity against Plasmodium berghei ANKA infected in C57Bl/6J mouse assessed as parasitemia level at 30 mg/kg/day, ip qd for 5 days measured on day 18 post-infection by microscopic/flow cytometric analysis. In kind it is functional. As to conditions: route intraperitoneal. Put shortly:
as §2

Data set [14] relates to Plasmodium falciparum. The data set can be described thus: Inhibition of falcipain-2-mediated hemoglobin degradation in ring stage Plasmodium falciparum assessed as development of swollen digestive vacuoles at 123 nM after 24 hrs. The procedure, abridged:
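Cultured parasites exposed to 123 nM compound for 24 h starting at ring stage. Examined for swollen digestive vacuoles with erythrocyte-cytoplasm staining characteristics.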

Data set [15] concerns Plasmodium berghei. The data set can be described thus: Antiplasmodial activity against liver stage Plasmodium berghei infected in human HuH7 cells assessed as decrease in parasite load at 2 uM treated for 1 hr prior to infection measured after 48 hrs by luciferase luminescence assay. As to conditions: Huh-7.

Consider `COc1cc(NC(C)CCCN)c2ncccc2c1` (stereo not given), for which the result in the data set with Plasmodium berghei [1] was Active.
The term CC50 denotes the concentration giving 50% cytotoxicity. What is called IC50 is the concentration needed to halve the response being measured. As to `CC(C)CN(NC(=O)C1CCC2(CC1)OOC1(OO2)C2CC3CC(C2)CC1C3)c1nc(C#N)ncc1Cl` (stereo not given), the “Ratio CC50/IC50” value in data set [2] is 133; in data set [6], above 2959. Also, the CC50 in [3] is 4500 nM; in data set [4] it was above 100000 nM. In addition, the IC50 in the data set on Plasmodium falciparum [5] came out at 80.9 nM; in [7] it was 3.4 nM; in the data set with Plasmodium falciparum [9], 33.8 nM; in the data set on Plasmodium falciparum [10], 53.3 nM. Moreover, the result in the data set on Plasmodium berghei [8] and in the data set with Plasmodium berghei [11] was Active. Besides, the t1/2 in [12] came to 5.1 h. Further, in the data set on Plasmodium berghei [13], the Activity worked out at 51%. For the same molecule, in the data set on Plasmodium falciparum [14], the inhibition entry is “Active”.
As to `CC(C)CN(NC(=O)C1CCC2(CC1)OOC1(OO2)C2CC3CC(C2)CC1C3)c1cc(Cl)nc(C#N)n1` (stereo not given), the results for the “Ratio CC50/IC50” value in [2] and in [6] were 35 and above 2045, respectively. Further, the values for the CC50 in data set [3] and in data set [4] were 1700 nM and above 100000 nM, respectively. Besides, the concentration for half-maximal inhibition (IC50) in the data set with Plasmodium falciparum [5] worked out at 28.4 nM; in data set [7] it was 978 nM; in the data set with Plasmodium falciparum [9] it was 48.9 nM; in the data set with Plasmodium falciparum [10], 37.7 nM. For the same molecule, in the data set with Plasmodium falciparum [14], the inhibition result was “inactive”.
In the case of `O=C1C(O)=C([C@H]2CC[C@H](c3ccc(Cl)cc3)CC2)C(=O)c2ccccc21`, the result in the data set with Plasmodium berghei [15] was Active.
On to `CC(C)CN(NC(=O)CC1CCC2(CC1)OOC1(OO2)C2CC3CC(C2)CC1C3)c1nc(C#N)ncc1Br` (stereo not given), for which the “Ratio CC50/IC50” value in data set [2] was 101; in data set [6], 3750. For the same molecule, the CC50 stood at 2300 nM in data set [3] and 85500 nM in data set [4]. Also, the IC50 in the data set on Plasmodium falciparum [5] was 18.9 nM; in data set [7] it was 95.1 nM; in the data set with Plasmodium falciparum [9], 22.8 nM. The inhibition result in the data set on Plasmodium falciparum [14] is “Active”.
`CC(C)CN(NC(=O)C1CCC(=O)CC1)c1nc(C#N)ncc1Br`: the “Ratio CC50/IC50” value in [2] and in data set [6] was above 2079 each time. Besides, the CC50 in [3] and in data set [4] was above 100000 nM each time. Also, the figures for the IC50 (in the data set on Plasmodium falciparum [5]; in data set [7]; in the data set with Plasmodium falciparum [9]) were 48.2 nM, 58.4 nM and 48.1 nM, respectively. Moreover, the result in the data set with Plasmodium berghei [15] and in the data set with Plasmodium berghei [1] was Active. Besides, in the data set on Plasmodium falciparum [14], the inhibition entry is “Active”.
`C[C@@H]1CC[C@H]2[C@@H](C)C(=O)O[C@@H]3O[C@@]4(C)CC[C@@H]1[C@]32OO4` [ARTEMISININ]: the IC50 amounted to 36.2 nM with Plasmodium falciparum [5], 14.1 nM with Plasmodium falciparum [9] and 7.7 nM in the data set with Plasmodium falciparum [10]. For the same molecule, the result with Plasmodium berghei [15] and with Plasmodium berghei [1] was inactive.
Take `CC(C)CN(NC(=O)C1CCC2(CC1)OOC1(OO2)C2CC3CC(C2)CC1C3)c1ccnc(C#N)n1` (stereo not given): the “Ratio CC50/IC50” value in data set [2] was 19; in data set [6], above 2114. Moreover, the CC50 in data set [3] was 900 nM; in [4], above 100000 nM. Moreover, the IC50 in the data set on Plasmodium falciparum [5] came out at 13.1 nM; in data set [7] it was 909 nM; in the data set on Plasmodium falciparum [9] it was 47.3 nM; in the data set on Plasmodium falciparum [10], 30.3 nM. Besides, the inhibition result with Plasmodium falciparum [14] is “inactive”.
On to `CC(C)CN(NC(=O)C1CCC2(CC1)OOC1(OO2)C2CC3CC(C2)CC1C3)c1nc(C#N)ncc1Br` (stereo not given), for which the “Ratio CC50/IC50” value in data set [2] is 816; in data set [6], above 10000. The CC50 in [3] was 8000 nM; in data set [4], above 100000 nM. The values for the IC50 (with Plasmodium falciparum [5]; in data set [7]; with Plasmodium falciparum [9]) were 58.1 nM, 16.4 nM and 9.8 nM, respectively. Moreover, the inhibition result in the data set with Plasmodium falciparum [14] was “Active”.
With `N#Cc1ncc(Br)c(N(NC(=O)C2CCC3(CC2)OOC2(OO3)C3CC4CC(C3)CC2C4)C2CCCCC2)n1` (stereo not given), the “Ratio CC50/IC50” value in [2] is given as 63; in data set [6], above 4464. Also, the CC50 was 1400 nM in data set [3] and above 100000 nM in [4]. The IC50 with Plasmodium falciparum [5] was found to be 78.5 nM; in data set [7], 25.3 nM; in the data set with Plasmodium falciparum [9] it was 22.4 nM; with Plasmodium falciparum [10] it was 81.2 nM. Besides, the inhibition result in the data set on Plasmodium falciparum [14] is “Active”.
In the case of `N#Cc1ncc(Br)c(N(CC2CCCC2)NC(=O)C2CCC3(CC2)OOC2(OO3)C3CC4CC(C3)CC2C4)n1` (stereo not given), the “Ratio CC50/IC50” value in [2] is recorded as 186; in data set [6], above 3390. Moreover, the CC50 in [3] was 5500 nM; in [4], above 100000 nM. Besides, the IC50 in the data set with Plasmodium falciparum [5] amounted to 70.7 nM; in data set [7] it was 112 nM; in the data set with Plasmodium falciparum [9], 29.5 nM.
